The source of these data is ChEMBL document CHEMBL4354825, “Design and Synthesis of Basic Selective Estrogen Receptor Degraders for Endocrine Therapy Resistant Breast Cancer” (J Med Chem, 2019).

The nature of series [1]: AUC extrapolated from the last time point to infinity in CD-1 mouse at 5 mg/kg, iv measured upto 24 hrs by LC-MS/MS analysis. The settings on record: in vivo.
The test system of series [2] is MCF7:TAM1. Kind of series: Antitumor activity against human MCF7:TAM1 cells xenografted in athymic nude mouse assessed as tumor regression at 100 mg/kg, po measured after 4 weeks. It is filed as functional, organism-based. In short, it runs like this:
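MCF7:TAM1 cells were implanted into mammary fat pads of ovariectomized 4–6-week-old athymic nude mice carrying subcutaneous E2 silastic capsules (1.0 cm). Dosing was 100 mg/kg/day p.o. in 10% HPCD/PEG-400 (9:1). Tumor area was measured weekly by calipers as (length/2)×(width/2)×π.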

The nature of series [3]: AUClast/D in CD-1 mouse at 5 mg/kg, iv measured upto 24 hrs by LC-MS/MS analysis. Conditions: in vivo.
Series [4] is described as follows: Half life in CD-1 mouse plasma at 50 mg/kg, po measured upto 24 hrs by LC-MS/MS analysis. Conditions: in vivo.
The test system of series [5] is T47D. Description: Cytotoxicity against human T47D 3D spheroid cells harboring D538G mutant assessed as reduction in tumor cell viability at 10 nM incubated for 14 days by celltiter-glo 3D cell viability assay. Background: ATP-based viability assays read luminescence as a measure of living cells.
In the next series the test system is Mus musculus. Description: In vivo degradation of ERalpha in C57BL/6 mouse at 50 mg/kg, po administered for 3 days and measured on day 3 by Western blot analysis. The class given is functional, organism-based. In short, it runs like this:
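Female C57BL/6J mice aged 9–12 weeks were dosed at 50 mg/kg p.o. in PEG 400/10% HPCD (1:9 v/v). Regimens were a single dose with sacrifice at 5 h, or 3 daily doses with sacrifice 5 h (n = 5) or 7 h (n = 6) after the last dose. Ovaries and uterus were homogenized, 20 μg protein was run by SDS-PAGE, and the blot was probed for ERα and normalized to β-actin.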
For orientation: A western blot detects proteins with antibodies after separation by electrophoresis.

Series [6] in a line: Antiproliferative activity against human MCF7:WS8 cells assessed as reduction in cell viability incubated for 5 days by Hoechst 33258 dye based assay. The settings on record: MCF7:WS8, 120 h. The class given is functional. In short, it runs like this: (§1)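 Cells were seeded at 5000 per well; MCF7:WS8 had been estrogen-stripped for 2 days first. Compounds were serially diluted in DMSO, with 0.01% DMSO as vehicle. The medium was removed on day 5 (MCF7:WS8) or day 7 (MCF7:5C), and cells were lysed by freezing at −80 °C overnight. DNA was measured by Hoechst 33258 fluorescence. Maximum efficacy was normalized to vehicle (0%) and no cells (100%); at least three biological replicates.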

A further series has as its system Rattus norvegicus. Description: Induction of uterotrophic activity in Sprague-Dawley rat assessed as increase in uterine weight at 10 mg/kg, po administered for 3 days and measured after 24 hrs of last dosing by hematoxylin eosin staining based imaging analysis. The class given is functional, organism-based. In short, it runs like this: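 Female Sprague-Dawley rats were dosed from day 19 of age once daily for 3 days: 10 mg/kg p.o. in 2% Tween 80/0.5% methylcellulose. EE2 (0.1 mg/kg p.o., peanut oil) was the positive control. Uteri were excised and weighed 24 h after the last dose; one half was fixed in 4% paraformaldehyde for H&E histology.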

The test system of series [7] is MCF7:TAM1. Kind of series: Cytotoxicity against human MCF7:TAM1 3D spheroid cells assessed as reduction in tumor cell viability at 10 nM incubated for 14 days by celltiter-glo 3D cell viability assay.
The target in a further series is T1, Estrogen receptor (Homo sapiens, UniProt P03372).
T1 sequence (P03372 whole entry): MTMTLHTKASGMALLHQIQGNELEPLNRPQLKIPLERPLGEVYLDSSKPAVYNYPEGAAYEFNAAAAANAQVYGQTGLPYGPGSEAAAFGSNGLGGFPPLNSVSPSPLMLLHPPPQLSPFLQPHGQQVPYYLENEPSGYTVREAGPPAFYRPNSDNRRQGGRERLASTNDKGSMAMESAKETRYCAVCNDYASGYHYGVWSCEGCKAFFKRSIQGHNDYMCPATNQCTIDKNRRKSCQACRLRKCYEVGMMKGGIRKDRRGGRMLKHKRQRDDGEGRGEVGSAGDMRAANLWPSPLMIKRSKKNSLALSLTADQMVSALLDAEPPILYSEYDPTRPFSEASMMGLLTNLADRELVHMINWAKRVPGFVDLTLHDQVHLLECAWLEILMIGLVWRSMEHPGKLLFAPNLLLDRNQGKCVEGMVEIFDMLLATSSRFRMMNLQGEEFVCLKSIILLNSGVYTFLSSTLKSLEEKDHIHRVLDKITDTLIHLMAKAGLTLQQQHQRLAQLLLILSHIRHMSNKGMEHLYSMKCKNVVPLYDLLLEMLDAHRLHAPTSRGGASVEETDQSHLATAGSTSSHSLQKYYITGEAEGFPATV
Description: Antagonist activity at ERalpha in human MCF7:WS8 cells incubated for 18 hrs by dual luciferase reporter gene assay relative to control. It is filed as cell-based. In short, it runs like this: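 MCF7:WS8 cells were estrogen-deprived for 3 days (phenol red-free RPMI, stripped FBS), then plated and grown 24 h. They were co-transfected for 6 h with a 3×vitellogenin ERE-firefly luciferase plasmid and a pRL-TK Renilla plasmid. Compounds were given in competition with 1 nM E2 for 18 h, then dual luciferase was read.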

For series [8], the system named is T47D. Kind of series: Cytotoxicity against human T47D 3D spheroid cells harboring Y537S mutant assessed as reduction in tumor cell viability at 10 nM incubated for 14 days by celltiter-glo 3D cell viability assay.
Series [9] relates to T47D. Kind of series: Cytotoxicity against human T47D 3D spheroid cells assessed as reduction in tumor cell viability at 10 nM incubated for 14 days by celltiter-glo 3D cell viability assay.
The nature of series [10]: Antiproliferative activity against human MCF7:WS8 cells assessed as reduction in cell viability incubated for 5 days by Hoechst 33258 dye based assay relative to control. The class given is functional. Conditions: MCF7:WS8, 120 h. In short, it runs like this: as §1
Series [11] in a line: MRT (0 to infinity) in CD-1 mouse plasma at 50 mg/kg, po measured upto 24 hrs by LC-MS/MS analysis. The settings on record: in vivo.
Series [12] is described as follows: AUC (0 to infinity) in C57BL/6 mouse at 5 mg/kg, iv measured upto 24 hrs by LC-MS/MS analysis. The class given is ADME, organism-based. The settings on record: in vivo. Set-up: dose 5 mg/kg, route intravenous, time infinity. In short, it runs like this:
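Full PK run by a contract lab. Dosing was 50 mg/kg p.o. in water and 10% SBE-β-CD/PEG-400 (9:1 v/v), and 5 mg/kg i.v. Sampling at 0.25, 0.5, 1, 2, 4, 8 and 24 h (N = 5). Plasma samples were diluted in 50% acetonitrile and quantified by LC-MS/MS against standards serially diluted in 50% acetonitrile. Brain was also sampled after the oral dose.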

In series [13] the target is T2, Estrogen receptor (Homo sapiens) (UniProt P03372).
T2 sequence (whole entry): T1 sequence (P03372 whole entry)
Description: Induction of degradation of ERalpha in human MCF7:WS8 cells at 100 nM in presence of MG-132 incubated for 24 hrs by Western blot analysis. The class given is cell-based.

pIC50: −log10 of the molar value. The source made the active and inactive calls. No cut-off for these calls is given here.

Usually pIC50 stands for the IC50 on a negative log10 scale, so that one unit is a factor of ten. Usually MRT stands for the average time that molecules of a dose stay in the body. By AUC is commonly meant the area under the concentration-time curve, a measure of exposure. High values mean high exposure, low ones low exposure. In the case of `Cc1cc(F)cc(C)c1C(=O)c1sc2cc(O)ccc2c1Oc1ccc(OC2CN(CCCF)C2)cc1`, in [1], the “%AUCextra” value was 1.52%. Moreover, the outcome with MCF7:TAM1 [2], in the series with T47D [5], in the series with Mus musculus, with MCF7:TAM1 [7], in the series on T47D [8] and in the series on T47D [9] was Active. This compound also came in with an AUClast/dose in [3] of 153 ng·h/mL. In series [4], this compound registered a t1/2 of 4.48 h. For the same compound, the values for the pIC50 (in series [6]; at Estrogen receptor) were 9.26 and 8.51, respectively. Also, the result (in the series on Rattus norvegicus; in series [13]) was inactive. In [10], the Emax is 80%. In addition, in [11], the mean residence time (MRT) came to 6.05 h. For the same compound, in series [12], the AUC came out at 778 ng·h/mL.
